Source: ChEMBL document CHEMBL1142683, “Multivariate design, synthesis, and biological evaluation of peptide inhibitors of FimC/FimH protein-protein interactions in uropathogenic Escherichia coli” (J Med Chem, 2005)

Key:
Escherichia coli [1] = assay: Inhibition of FimC/FimH pilus assembly complex formation in Escherichia coli at 200 uM
Outline: (§1)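 Competitive ELISA: FimC chaperone coated overnight at 4 °C in PBS pH 7.4, blocked with 3% BSA-PBS 1 h RT. Peptide in DMSO (0.5, 2.5 or 10 nmol; 10, 50, 200 µM) plus FimH (1 pmol, in 3 M urea/MES pH 6.8) 45 min RT. Bound FimH detected with mouse anti-FimH, then alkaline phosphatase anti-mouse IgG, p-nitrophenyl phosphate 1 h dark; A405. DMSO positive control. % inhibition, mean of four replicates.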

Escherichia coli [2] = assay: Inhibition of FimC/FimH pilus assembly complex formation in Escherichia coli at 10 uM; outline: as §1
Escherichia coli [3] = assay: Inhibition of FimC/FimH pilus assembly complex formation in Escherichia coli at 50 uM; outline: as §1

Substance | inhibition (Escherichia coli [1]) [%] | inhibition (Escherichia coli [2]) [%] | inhibition (Escherichia coli [3]) [%]
H-AKGDLLLIS-OH | 14 | 3 | 13
H-ATSFGHWIS-OH | 0 | 12 | 9
H-AVLASAWIS-OH | 18 | 0 | 8
H-GGTVHFKGG-OH | 3 | -3 | 1
H-KFGDLASIS-OH | 7 | 4 | 1
H-LGSAFLFIS-OH | 40 | 19 | 29
H-LVGKSHLIS-OH | 5 | 1 | 0
H-NFFAGHFIS-OH | 1 | -1 | 0
H-NGSDSHFIS-OH | 12 | 3 | 19
H-NKGTSDWIS-OH | 10 | 3 | 8
H-NTGALDSIS-OH | 15 | 2 | 11
H-NTGQFAFIS-OH | 4 | 17 | 7
H-NTLQLAIIS-OH | 40 | 7 | 23
H-TDGQLLWIS-OH | 4 | -8 | 1
H-TTFTSLSIS-OH | 48 | 19 | 35

The remaining lines, values ahead:

inhibition (Escherichia coli [1]) [%] | inhibition (Escherichia coli [2]) [%] | inhibition (Escherichia coli [3]) [%] | Substance
26 | 2 | 16 | H-ADFFFHSIS-OH
-6 | -5 | -9 | H-AFSKSDFIS-OH
-2 | -3 | -1 | H-AGGTGTFIS-OH
28 | -1 | 14 | H-DSTITIRGY-OH
3 | 16 | 11 | H-KDLASTLIS-OH
8 | -7 | 9 | H-KGFQLDLIS-OH
39 | 8 | 22 | H-KKLKLHFIS-OH
29 | 20 | 17 | H-KVSFGLFIS-OH
37 | 10 | 25 | H-LDSTLAFIS-OH
10 | 0 | 7 | H-LTFDGTWIS-OH
14 | 10 | 12 | H-NDLKGLFIS-OH
2 | 2 | -3 | H-NGFKFTWIS-OH
24 | 10 | 19 | H-NGLQGASIS-OH
50 | 18 | 32 | H-NTLQLALIS-OH
44 | 18 | 30 | H-NVSTLHLIS-OH
3 | – | 17 | H-TGGAGALIS-OH
5 | 3 | 6 | H-TVLDFDFIS-OH
